From article PMC7336334 (ACS chemical biology, 2020)

Experiments:
[1] = system: K-562, KG-1, MOLM-13, and WM-266–4 cells; experiment: In situ probe labeling with in-gel TAMRA fluorescence, other cancer cell lines; type: cell-based, human; conditions: K-562, KG-1, MOLM-13, WM-266–4 cells, 1 h treatment with 10 μM probe, triplicate
Method in brief: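 Cell media: K-562 in RPMI 1640 with 10% FCS, KG-1 and MOLM-13 with 20% FCS, WM-266–4 in EMEM with 10% FCS. Cells were treated in serum-free medium, in triplicate, with 10 μM probe, control probe or 1% DMSO for 1 h at 37 °C. UV at 365 nm for 1 h, then RIPA lysis. Click with TAMRA-biotin-azide/CuSO4/TCEP/TBTA, SDS-PAGE, in-gel fluorescence, SYPRO Ruby loading control.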

MCF-7 cells = experiment: In situ probe labeling with in-gel TAMRA fluorescence, MCF-7; type: cell-based, human; conditions: 100 μM competitor, 10 μM probe 4, UV irradiation
Method in brief: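 MCF-7 cells (RPMI 1640, 10% FCS) at 80–90% confluence were washed and put in serum-free medium. They got 10 μM probe for 1 h at 37 °C, with 100 μM competitor, then 1 h of 365 nm UV. Lysis in RIPA plus protease inhibitors. SDS-PAGE, fluorescence scan, SYPRO Ruby loading control.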

KHMTs = experiment: KHMT inhibition; type: biochemical; conditions: Supporting Information Graph SI-1
DNMT = DNMT inhibition; type: biochemical; conditions: Supporting Information Graph SI-1
PRMTs = experiment: PRMT inhibition; type: biochemical; conditions: Supporting Information Graph SI-1
recombinant GRP94 = type: binding; conditions: at 50 μM
recombinant HSP90α = type: binding; conditions: at 50 μM

SMILES: C#CCCCC(=O)Nc1ccc(C(=O)c2ccc(NC(=O)CCCCNC(=O)OC(C)(C)C)cc2)cc1 [Compound 5, N-(4-(4-(5-(Boc-amino)pentanamido)benzoyl)phenyl)hex-5-ynamide]
- labeling of band at 100 kDa / fluorescent labeling [1]: absence of fluorescent labeling

SMILES: COCn1cc(C(=O)NCC[C@H]2O[C@@H](n3cnc4c(N)ncnc43)[C@H](O)[C@@H]2O)c(N)nc1=O [Compound 1, 1-(Methoxymethyl)-N-((5′-deoxyadenosin-5′-yl)methyl)cytosine-5-carboxamide]
- labeling of probe 4 after competition (MCF-7 cells): completely abolished
- activity against KHMTs (KHMTs): inactive
- activity against DNMT (DNMT): inactive
- activity against PRMTs (PRMTs): inactive
- binding to GRP94 (recombinant GRP94): minor binding
- binding to HSP90α (recombinant HSP90α): no significant binding

SMILES: Nc1nc(=O)n(COCc2ccccc2)cc1C(=O)NCC[C@H]1O[C@@H](n2cnc3c(N)ncnc32)[C@H](O)[C@@H]1O [Compound 2]
- labeling of probe 4 after competition (MCF-7 cells): completely abolished
- activity against KHMTs (KHMTs): inactive
- activity against DNMT (DNMT): inactive
- activity against PRMTs (PRMTs): inactive
- binding to GRP94 (recombinant GRP94): minor binding
- binding to HSP90α (recombinant HSP90α): no significant binding
